Reference: ChEMBL document CHEMBL5724801, “EUbOPEN Chemogenomics Library - Multiplex” (2024)
Values joined by “and” are separate entries in the source; they are usually repeats but may differ in a detail not shown here. Equal values may be shown once.

Each compound was assayed on U2OS (assay: Multiplex assay against U2OS). Settings: human, 12 h, 1 µM, compound concentration 1 uM.
Format: toxicity, cell-based
Outline: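 Hoechst33342, BioTracker Green Microtubule Cytoskeleton Dye, MitoTracker Red and Annexin V Alexa Fluor 680 were added to live cells at seeding, and imaging on a CQ1 microscope at 37°C and 5% CO2 followed compound addition. Gating by CellPathfinder machine learning separated cells into Hoechst high-intensity objects or normal cells, then normal cells into healthy, pyknosed or fragmented nuclei, then pyknosed cells into mitotic or apoptotic. Per cents of healthy-nucleus cells are reported for the tubulin, mitochondrial-mass and membrane-permeability phenotypes.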

Compound	Population Apoptotic (%)	Population Fragmented Nuclei (%)	Population Healthy Nuclei (%)	Population Hoechst High Intensity Objects (%)	Population Membrane Permeable-Phenotype (%)	Population Mitochondria Different-Phenotype (%)	Population Normal (%)	Population Pyknosed Nuclei (%)	Population Tubulin-Different-Phenotype (%)	Total Cell Count
O=C(CCCc1ccccc1)Nc1nc2ccccc2c(=O)s1	92% and 55%	26% and 17%	64% and 74%	2% and 0%	4% and 7%	2% and 3%	97% and 100%	9% and 7%	1% and 2%	274 and 113
COCCn1c(C)c(C)s/c1=N\C(=O)C1C(C)(C)C1(C)C	88% and 71%	24% and 20%	69% and 74%	0%	8% and 11%	1% and 3%	99% and 100%	6% and 5%	3% and 5%	271 and 135
O=C1N=C(NCc2cccs2)S/C1=C\c1ccc2ncccc2c1	36.36% and 33.33%	2.87% and 8.81%	87.42% and 78.76%	0%	0.51% and 3.95%	–	100%	9.71% and 12.44%	1.01% and 1.97%	453 and 193
c1ccc2nc(N3CCNCC3)ccc2c1 [QUIPAZINE]	38.46% and 42.86%	2.12% and 3.18%	85.61% and 83.44%	0%	0.28% and 1.53%	–	100%	12.26% and 13.38%	0.28% and 0%	424 and 157

Same assay, conditions: human, 12 h, 1 µM, compound concentration 1 uM

Compound	Population Mitotic Cells (%)
COCCn1c(C)c(C)s/c1=N\C(=O)C1C(C)(C)C1(C)C	11% and 28%
O=C1N=C(NCc2cccs2)S/C1=C\c1ccc2ncccc2c1	63.64% and 66.67%
c1ccc2nc(N3CCNCC3)ccc2c1 [QUIPAZINE]	61.54% and 57.14%

Same assay, conditions: human, 12 h, 10 µM, compound concentration 10 uM

Compound	Population Apoptotic (%)	Population Fragmented Nuclei (%)	Population Healthy Nuclei (%)	Population Hoechst High Intensity Objects (%)	Population Membrane Permeable-Phenotype (%)	Population Mitochondria Different-Phenotype (%)	Population Normal (%)	Population Pyknosed Nuclei (%)	Population Tubulin-Different-Phenotype (%)	Total Cell Count
O=C(CCCc1ccccc1)Nc1nc2ccccc2c(=O)s1	72% and 100%	31% and 20%	58% and 67%	2% and 4%	2% and 7%	0% and 6%	97% and 95%	9% and 11%	1% and 6%	270 and 101
COCCn1c(C)c(C)s/c1=N\C(=O)C1C(C)(C)C1(C)C	73% and 80%	33% and 20%	52% and 68%	2% and 0%	10% and 9%	4% and 3%	97% and 100%	13% and 11%	5% and 4%	220 and 135
O=C1N=C(NCc2cccs2)S/C1=C\c1ccc2ncccc2c1	55% and 44%	1.99% and 5.59%	91.39% and 78.88%	0%	16.67% and 19.69%	–	100%	6.62% and 15.53%	18.48% and 14.96%	302 and 161
c1ccc2nc(N3CCNCC3)ccc2c1 [QUIPAZINE]	41.67% and 21.05%	2.14% and 2.94%	88.24% and 85.88%	0%	2.12% and 2.05%	0.61% and 9.59%	100%	9.63% and 11.18%	1.21% and 0%	374 and 170

Same assay, conditions: human, 12 h, 10 µM, compound concentration 10 uM

Compound	Population Mitotic Cells (%)
COCCn1c(C)c(C)s/c1=N\C(=O)C1C(C)(C)C1(C)C	26% and 20%
O=C1N=C(NCc2cccs2)S/C1=C\c1ccc2ncccc2c1	45% and 56%
c1ccc2nc(N3CCNCC3)ccc2c1 [QUIPAZINE]	58.33% and 78.95%

Same assay, conditions: human, 24 h, 1 µM, compound concentration 1 uM

Compound	Population Apoptotic (%)	Population Fragmented Nuclei (%)	Population Healthy Nuclei (%)	Population Hoechst High Intensity Objects (%)	Population Membrane Permeable-Phenotype (%)	Population Mitochondria Different-Phenotype (%)	Population Mitotic Cells (%)	Population Normal (%)	Population Pyknosed Nuclei (%)	Population Tubulin-Different-Phenotype (%)
O=C(CCCc1ccccc1)Nc1nc2ccccc2c(=O)s1	79% and 84%	22% and 17%	68% and 73%	1% and 0%	4% and 8%	2%	20% and 15%	98% and 100%	9%	2% and 3%
COCCn1c(C)c(C)s/c1=N\C(=O)C1C(C)(C)C1(C)C	89% and 83%	18%	75% and 77%	0%	5% and 9%	3%	10% and 16%	99%	6% and 3%	2% and 4%
O=C1N=C(NCc2cccs2)S/C1=C\c1ccc2ncccc2c1	37.5% and 40.54%	1.66% and 6.39%	87.71% and 79.7%	0%	0.95% and 5.19%	0.19% and 9.91%	62.5% and 59.46%	100%	10.63% and 13.91%	0.38% and 1.42%
c1ccc2nc(N3CCNCC3)ccc2c1 [QUIPAZINE]	52.86% and 39.13%	0.69% and 1.94%	87.26% and 86.89%	0.17% and 0%	0.79% and 3.91%	0.39% and 6.7%	47.14% and 60.87%	99.83% and 100%	12.05% and 11.17%	1.38% and 0%

Same assay, conditions: human, 24 h, 1 µM, compound concentration 1 uM

Compound	Total Cell Count
O=C(CCCc1ccccc1)Nc1nc2ccccc2c(=O)s1	325 and 141
COCCn1c(C)c(C)s/c1=N\C(=O)C1C(C)(C)C1(C)C	314 and 157
O=C1N=C(NCc2cccs2)S/C1=C\c1ccc2ncccc2c1	602 and 266
c1ccc2nc(N3CCNCC3)ccc2c1 [QUIPAZINE]	582 and 206

Same assay, conditions: human, 24 h, 10 µM, compound concentration 10 uM

Compound	Population Apoptotic (%)	Population Fragmented Nuclei (%)	Population Healthy Nuclei (%)	Population Hoechst High Intensity Objects (%)	Population Membrane Permeable-Phenotype (%)	Population Mitochondria Different-Phenotype (%)	Population Mitotic Cells (%)	Population Normal (%)	Population Pyknosed Nuclei (%)	Population Tubulin-Different-Phenotype (%)
O=C(CCCc1ccccc1)Nc1nc2ccccc2c(=O)s1	86% and 100%	25% and 19%	65% and 71%	2% and 1%	5% and 8%	1% and 2%	13% and 0%	97% and 98%	9%	4% and 3%
COCCn1c(C)c(C)s/c1=N\C(=O)C1C(C)(C)C1(C)C	80% and 88%	28% and 21%	58% and 66%	1%	8% and 10%	8% and 1%	19% and 11%	98%	12%	2% and 9%
O=C1N=C(NCc2cccs2)S/C1=C\c1ccc2ncccc2c1	68.42%	4.38% and 8.12%	76.43% and 68.12%	0%	10.57% and 12.84%	–	31.58%	100%	19.19% and 23.75%	13.66% and 9.17%
c1ccc2nc(N3CCNCC3)ccc2c1 [QUIPAZINE]	40.82% and 48%	0.76% and 0%	89.87% and 89.41%	0%	1.06% and 3.32%	0.43% and 6.16%	59.18% and 52%	100%	9.37% and 10.59%	1.28% and 0%

Same assay, conditions: human, 24 h, 10 µM, compound concentration 10 uM

Compound	Total Cell Count
O=C(CCCc1ccccc1)Nc1nc2ccccc2c(=O)s1	319 and 124
COCCn1c(C)c(C)s/c1=N\C(=O)C1C(C)(C)C1(C)C	257 and 141
O=C1N=C(NCc2cccs2)S/C1=C\c1ccc2ncccc2c1	297 and 160
c1ccc2nc(N3CCNCC3)ccc2c1 [QUIPAZINE]	523 and 236

Same assay, conditions: human, 48 h, 1 µM, compound concentration 1 uM

Compound	Population Apoptotic (%)	Population Fragmented Nuclei (%)	Population Healthy Nuclei (%)	Population Hoechst High Intensity Objects (%)	Population Membrane Permeable-Phenotype (%)	Population Mitochondria Different-Phenotype (%)	Population Mitotic Cells (%)	Population Normal (%)	Population Pyknosed Nuclei (%)	Population Tubulin-Different-Phenotype (%)
O=C(CCCc1ccccc1)Nc1nc2ccccc2c(=O)s1	91% and 87%	13% and 19%	76% and 71%	7% and 5%	3%	2% and 3%	8% and 12%	92% and 94%	9% and 8%	1% and 6%
COCCn1c(C)c(C)s/c1=N\C(=O)C1C(C)(C)C1(C)C	94% and 100%	12% and 15%	79%	1%	5% and 9%	2% and 1%	5% and 0%	98%	8% and 4%	4% and 5%
O=C1N=C(NCc2cccs2)S/C1=C\c1ccc2ncccc2c1	47.06% and 45.1%	4.77% and 4%	86.23% and 84%	0.09% and 0%	0.92% and 1.96%	0.1% and 4.48%	52.94% and 54.9%	99.91% and 100%	9% and 12%	0.82% and 0.28%
c1ccc2nc(N3CCNCC3)ccc2c1 [QUIPAZINE]	43.56% and 50%	2.56% and 1.98%	88.55% and 87.25%	0%	0.9% and 1.95%	0.2% and 3.9%	56.44% and 50%	100%	8.9% and 10.76%	0.9% and 0.32%

Same assay, conditions: human, 48 h, 1 µM, compound concentration 1 uM

Compound	Total Cell Count
O=C(CCCc1ccccc1)Nc1nc2ccccc2c(=O)s1	394 and 192
COCCn1c(C)c(C)s/c1=N\C(=O)C1C(C)(C)C1(C)C	459 and 218
O=C1N=C(NCc2cccs2)S/C1=C\c1ccc2ncccc2c1	1134 and 425

Same assay, conditions: human, 48 h, 10 µM, compound concentration 10 uM

Compound	Population Apoptotic (%)	Population Fragmented Nuclei (%)	Population Healthy Nuclei (%)	Population Hoechst High Intensity Objects (%)	Population Membrane Permeable-Phenotype (%)	Population Mitochondria Different-Phenotype (%)	Population Mitotic Cells (%)	Population Normal (%)	Population Pyknosed Nuclei (%)	Population Tubulin-Different-Phenotype (%)
O=C(CCCc1ccccc1)Nc1nc2ccccc2c(=O)s1	91% and 95%	20% and 15%	70% and 72%	2% and 0%	5% and 9%	0% and 3%	8% and 4%	97% and 99%	8% and 12%	3% and 5%
COCCn1c(C)c(C)s/c1=N\C(=O)C1C(C)(C)C1(C)C	81% and 96%	22% and 15%	62% and 71%	2% and 1%	11% and 4%	4%	–	97% and 98%	14% and 12%	5% and 2%
O=C1N=C(NCc2cccs2)S/C1=C\c1ccc2ncccc2c1	81.63% and 92.42%	10.65% and 9.25%	57.74% and 52.6%	0%	3.91% and 5.49%	–	18.37% and 7.58%	100%	31.61% and 38.15%	–
c1ccc2nc(N3CCNCC3)ccc2c1 [QUIPAZINE]	39.47% and 52.17%	3.42% and 0.25%	89.16% and 94.06%	0% and 0.25%	0.99% and 2.63%	0.11% and 1.84%	60.53% and 47.83%	100% and 99.75%	7.42% and 5.69%	1.42% and 0.79%

Same assay, conditions: human, 48 h, 10 µM, compound concentration 10 uM

Compound	Total Cell Count
O=C(CCCc1ccccc1)Nc1nc2ccccc2c(=O)s1	427 and 175
COCCn1c(C)c(C)s/c1=N\C(=O)C1C(C)(C)C1(C)C	305 and 206
O=C1N=C(NCc2cccs2)S/C1=C\c1ccc2ncccc2c1	310 and 173
c1ccc2nc(N3CCNCC3)ccc2c1 [QUIPAZINE]	1024 and 405
